# Source: PubChem BioAssay
# MC4R antagonist – antagonists of human melanocortin 4 receptor (MC4R). P32245. MC4R-expressing cells, MTII-stimulated cAMP, LANCE TR-FRET. inhibition, % at 6.5 µM. 360,000 compounds, 0.48% hits. AID 540295;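 active = inhibition above its plate's cutoff, the mean of tested wells on that plate plus 3 SD, cut at about 29% in these data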
# Target sequence (P32245 whole entry, looked up): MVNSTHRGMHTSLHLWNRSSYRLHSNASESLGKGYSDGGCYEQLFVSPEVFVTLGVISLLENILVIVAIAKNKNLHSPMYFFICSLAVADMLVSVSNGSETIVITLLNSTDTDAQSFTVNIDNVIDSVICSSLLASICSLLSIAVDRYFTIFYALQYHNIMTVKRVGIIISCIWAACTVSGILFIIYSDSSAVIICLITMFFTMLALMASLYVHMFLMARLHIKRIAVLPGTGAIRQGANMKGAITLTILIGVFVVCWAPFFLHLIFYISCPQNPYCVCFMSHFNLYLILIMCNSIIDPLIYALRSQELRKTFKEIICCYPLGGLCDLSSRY
#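 Assay system: U2OS-MC4R stable cell line; Also added: Melanotan II; Technique: Eu-cAMP/anti-cAMP TR-FRET, emission 671 nm; Times: 30-min compound, 1-h challenge, 1-h detection, room temperature.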
# HTR2A ag – mouse HTR2A agonism via beta-arrestin recruitment | CHO-K1 mHTR2A beta-arrestin complementation, luminescence; percent of 30 µM serotonin response | activation, % at 7.6 µM | 360,000 compounds, 0.66% hits | P35363;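 active = activation above a run cutoff, the mean activation of all tested compounds plus 3 SD, cut at about 14% in these data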
# AHR activator – human AHR activation; AHR-responsive luciferase reporter cells, luminescence; 320,000 compounds, 2.5% hits; activation, % at 5 µM; AID 2796; in the data active = activation above about 47%
# FXN GAA850 act – activators of GAA850 frataxin (FXN) promoter; activation, % at 6 µM; HEK293 lucGAA850 FXN promoter luciferase reporter, 24 h; percent of 10 µM SAHA response; 360,000 compounds, 0.56% hits; AID 540364;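 active = activation above the average of all compounds screened plus 3 SD, cutoff fixed separately per campaign, cut at about 7.5% in these data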
# MC4R barr agon – activates human MC4R beta-arrestin recruitment; AID 540308; P32245; activation, % at 8.9 µM; 360,000 compounds, 0.98% hits; U2OS MC4R beta-arrestin complementation, luminescence; percent of melanotan II response, DMSO zero;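 active = activation above a per-plate cutoff, the mean activation of sample wells on that plate plus 3 SD, cut at about 8% in these data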
# GAA30 FXN cntr – GAA30 FXN promoter activation counter-screen | 1,900 compounds, 66% hits | activation, % at 6 µM | shares compounds with FXN GAA850 act | HEK293 lucGAA30 FXN promoter luciferase, 24 h; DMSO = 0%, 5 µM ipriflavone = 100% | AID 588350;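 active = mean activation above the mean of solvent-only control wells plus 3 SD, cut at about 22% in these data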;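 note: counterscreen of GAA850 promoter hits where activity marks nonselective or luminescence artifacts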
# GAA850 confirm – GAA850 FXN promoter activation confirmation; shares compounds with FXN GAA850 act; HEK293 lucGAA850 FXN promoter luciferase reporter, 24 h; 100% = activation by SAHA; activation, % at 6 µM; 1,900 compounds, 86% hits; AID 588351;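 active = mean activation above a set limit taken from the primary screen, cut at about 8% in these data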
# Numbers stand for hits; n = inactive; x = no result shown. Rows were chosen to be rich in hits. Some 4.7% of all compounds tested hit in one or more screens of this group.
SMILES,MC4R antagonist,HTR2A ag,AHR activator,FXN GAA850 act,MC4R barr agon,GAA30 FXN cntr,GAA850 confirm
CCN(C[C@H]1N[C@@](CC)(C(=O)OC)[C@H]2C(=O)N(Cc3ccccc3)C(=O)[C@@H]12)S(=O)(=O)c1ccc(OC(F)(F)F)cc1,n,n,n,11,n,n,10
COc1ccc(S(=O)(=O)N2CCC(C(=O)NN3CCCCC3)CC2)cc1OC,n,n,n,n,n,x,x
CCCC(C)Sc1nc2c([nH]1)c(=S)n(C)c(=O)n2C (stereo not drawn),n,n,x,10,n,n,18
CCOC(=O)CC(=O)CSc1ncc(C(=O)OCC)c(N)n1,n,n,n,n,n,x,x
Cc1ccccc1-c1cnc(C(O)c2ccc(F)c(F)c2)[nH]1 (stereo not drawn),n,n,x,n,n,x,x
CCOc1cc([N+](=O)[O-])c2nc(N)sc2c1,n,n,n,7.9,n,39,19
CC(=O)Cn1nnc2sc3c(c2c1=O)CCC(C(C)(C)C)C3 (stereo not drawn),n,n,n,8.2,n,118.7,44.9
COC(=O)C(Cc1c[nH]c2ccccc12)NC(=O)c1cccs1 (stereo not drawn),n,n,n,n,n,x,x
O=C1[C@H]2[C@@H](c3ccc(F)cc3)N3C(=O)N(c4cccc(Cl)c4)C(=O)[C@@]3(Cc3ccccc3)[C@H]2C(=O)N1C1CCCCC1,n,n,n,9.3,n,n,n
O=C1N/C(=C/c2ccc(N3CCOCC3)o2)C(=O)N1c1ccccc1,n,n,n,10.8,n,54.1,18.9
COc1ccc(-c2cc(-c3ccc(C)cc3)n[nH]2)c(O)c1,n,n,n,n,n,x,x
Cc1ccc(NC(=O)C(=O)NCc2ccccn2)cc1,n,n,n,8.3,n,90.1,38.0
COC(=O)C[C@@H]1CC[C@H](NC(=O)Nc2ccc(OC)cc2)[C@@H](CO)O1,x,n,x,x,x,x,x
N#Cc1nc(-c2ccc(OCc3ccccc3)cc2)oc1NCc1cccnc1,n,n,n,n,n,x,x
C(=N\Nc1ccccn1)/c1c[nH]c2ccccc12,n,n,48,7.7,n,76,36
O=C(N/N=C/c1ccccc1)C(=O)N/N=C/c1ccccc1,n,n,n,n,n,x,x
COc1ccc(/C(C)=N/NC(=O)c2ccc(NS(=O)(=O)c3cccs3)cc2)cc1,n,n,n,n,n,x,x
COc1ccc(C(=O)N/N=C(\C)c2ccccn2)cc1OC,n,n,n,n,n,x,x
Cc1cccc(-n2ccnc2SCC(=O)Nc2ccc3c(c2)OCCO3)c1,n,n,n,n,n,x,x
C/C(=N\Nc1ccc(C(=O)O)cc1)c1ccc(S(=O)(=O)NCc2ccco2)cc1,n,n,n,n,n,x,x
O=C(NCc1ccccc1)C(c1ccncc1)N(C(=O)c1csnn1)c1cccc(F)c1 (stereo not drawn),n,n,n,n,n,x,x
O=C(CSCc1ccccc1)Nc1ccc2c(c1)OCO2,n,n,n,n,n,x,x
C=C[C@@]1(C)CC(=O)[C@]2(O)[C@@]3(C)[C@@H](O)CCC(C)(C)[C@@H]3[C@H](OC(C)=O)[C@H](O)[C@@]2(C)O1,n,n,n,12.3,n,n,13.7
COc1ccc(N2C(=O)CC(N(CCc3ccc(S(N)(=O)=O)cc3)C(=S)Nc3ccccc3)C2=O)cc1 (stereo not drawn),n,n,n,n,n,x,x
O=C(O)/C=C/C(=O)NCc1cn(-c2ccccc2)nc1-c1cccc(Br)c1,n,n,n,8.2,n,30,13
SMILES,MC4R antagonist,HTR2A ag,AHR activator,FXN GAA850 act,MC4R barr agon,GAA30 FXN cntr,GAA850 confirm
CCOC(=O)[C@]12CCC=C1N(Cc1cccc3ccccc13)C(=O)[C@H](CC(=O)NCC1CCCCC1)C2,x,n,x,x,x,x,x
O=C(COc1ccccc1)Nc1nc2cc3c(cc2s1)OCO3,n,n,n,n,n,x,x
CC(=O)c1cc2c(C)c(C(=O)c3ccccc3)oc2cc1O,n,n,n,8.8,n,122,39
CCN(CC)S(=O)(=O)c1cc(NC(=O)Cn2ncc(Cl)c(Cl)c2=O)ccc1C,n,n,n,12,n,n,15
CCCCn1nc(C(=O)NCc2ccccc2CN2CCCC2)c2ccccc2c1=O,n,n,n,n,n,x,x
COc1ccc(OCCOc2ccc(C)nc2[N+](=O)[O-])cc1,n,n,n,7.7,n,78,24
C=C[C@@]1(C)CC(=O)[C@]2(O)[C@@]3(C)[C@@H](O)CCC(C)(C)[C@@H]3[C@H](O)[C@H](OC(C)=O)[C@@]2(C)O1,n,n,n,16.4,n,n,15.1
CCc1ccc2c(CN(C)Cc3ccc(OC(F)F)c(OC)c3)cc(=O)oc2c1,n,n,n,n,n,x,x
C[C@H](CO)N1C[C@H](C)[C@H](CN(C)S(=O)(=O)c2ccc(Cl)cc2)OCc2ccccc2-c2c(n(C)c3ccccc23)C1=O,n,n,x,12.3,n,n,9.8
COc1cccc2c(N/N=C/c3ccccc3)cc(C)nc12,n,n,n,n,n,x,x
CC1CN(S(=O)(=O)c2cccc(C(=O)NCC(c3cccs3)N3CCOCC3)c2)CC(C)O1 (stereo not drawn),n,n,x,n,n,x,x
CCOC(=O)C1CCN(CC(C)(C)NS(=O)(=O)c2ccc(Cl)cc2)CC1,n,n,n,n,n,x,x
O=C1[C@H]2[C@@H](c3ccc(F)cc3)N3C(=O)N(c4cccc(Br)c4)C(=O)[C@@]3(Cc3ccc(Cl)cc3)[C@H]2C(=O)N1C1CCCCC1,n,n,n,n,n,x,x
O=C(NCCc1cccc(Cl)c1)c1cccc([N+](=O)[O-])c1,n,n,n,n,n,x,x
Cc1ccc(NC(=O)Nc2ccc(Cl)cn2)cc1,n,n,x,8.2,n,94,32
COc1ccc(C(=O)CSC#N)cc1OC,n,n,n,12,n,n,32
CCOC(=O)N1CCN(C(=O)c2ccc(CS(=O)(=O)c3ccc(OC)cc3)o2)CC1,n,n,n,13.6,n,n,n
CCCCC1(CC(=O)OCC)C(=O)N(c2ccccc2)N(c2ccccc2)C1=O,n,n,n,9.1,n,n,9.7
Cc1ccc(S(=O)(=O)NCCC(=O)N2CCN(c3cccc(Cl)c3)CC2)cc1C,n,n,n,11,n,n,n
CCN(C[C@H]1N[C@@](CC)(C(=O)OC)[C@H]2C(=O)N(Cc3ccccc3)C(=O)[C@@H]12)S(=O)(=O)c1ccc(C)cc1,n,n,n,10,n,n,8.1
COc1ccc(NC(=O)Cn2ncc(Cl)c(Cl)c2=O)cc1S(=O)(=O)N1CCOCC1,n,n,n,7.8,n,n,16
c1ccc(-c2ccc(-c3nc(-c4cccnc4)no3)cc2)cc1,n,n,n,n,n,x,x
COc1ccccc1-c1nc(-c2ccc(C)nc2OC)no1,n,n,n,8.8,n,121,40
